From the EternaBench riboswitch data

Tested on: MS2 coat protein
Test: apparent Kd, MS2 coat protein; higher = weaker binding; RNA-MaP array; FMN 200 µM where present
Procedure, shortened: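 Apparent Kd: the median of filtered binding-curve fits from single clusters. Designs were transcribed on Illumina sequencing-chip clusters by stalled E. coli RNA polymerase and titrated with SNAP-549-labelled MS2 coat protein from 0.7 or 1.5 nM, doubling to 3 µM, in 100 mM Tris-HCl pH 7.5, 80 mM KCl, 4 mM MgCl2, BSA, DTT, yeast tRNA and Tween-20. Each series ran without and then with constant ligand, and green signal was normalised to red-channel RNA signal and control-cluster median Fmax.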

[1] = designed as: OFF switch for flavin mononucleotide, no ligand
[2] = ligand present: flavin mononucleotide, designed as: OFF switch for flavin mononucleotide
[3] = designed as: ON switch for flavin mononucleotide, no ligand
[4] = ligand present: flavin mononucleotide, designed as: ON switch for flavin mononucleotide

Sequence | apparent Kd [1] [µM] | apparent Kd [2] [µM] | apparent Kd [3] [µM] | apparent Kd [4] [µM]
AAGAAGCACGCAGGAUAUCUCACCCAUGUAAGAAGAGAAGGGCGACAUGAGGAUCACCCAUGUCAACAUGAGGAUCACCCAUGU | 0.0622 | 0.0878 |  | 
GGGAGUGGAGGGAAUAACAUGAGGAUCACCCAUGUAUGGGAGAGAAGGCAGGUCGGAGGGCGGUCUGAGGAUAUUUAGACUCCU |  |  | 0.00896 | 0.00743
GUGUAGUCAGGAUAUACAUGAGGAUCACCCAUGUGAAUAAGAUAGAAUAAGAUAAAGUGUAGAAGGGAUAGUGU | 0.0296 | 0.0257 |  | 
UUCAUCAAUGAAGGAUAUCUAUGUCCAACAUGAGGAUCACCCAUGUUGAGGAUCACCUAUGUAAAGGAGAAGGUUAAUAUAACU |  |  | 0.00696 | 0.00642
AGUCGGCGAGGAUAUACAUGAGGAUCACCCAUGUGAGAGAUAAAAGUGAGUUAGACAAGUAGAAGGCGCUGACA | 0.0597 | 0.469 |  | 
CUUUAAGUCGAGAAGGACAUGAGGAUCACCCAUGUAGGAUAUCGAUUAGCUUACAACCCGAGCCGCAUUGGUAUGACUGGUGGG |  |  | 0.0129 | 0.00623
CCUCUGUUAGGAUAUCUUUUGUUCGCCGUAGGUCGGAUCAUGGAGAAGGGACAUGAGGAUCACCCAUGUUUACC | 0.0297 | 0.0562 |  | 
AAAGAACAUGAGGAUCACCCAUGUGAGGAUAUGCGAAAACCGCUGGCGCACCAGACGGGCAGAAGGCAUAUGGU | 0.0756 | 0.0925 |  | 
GCUAGUAUUGCAGGAUAUUGAUAUUAAUUAUGGCAAGAAGGGCAUUACAUGAGGAUCACCCAUGUUUUCCUUAGUCAUACUAGC | 0.00533 | 0.00539 |  | 
UCCAUGUUAGGAUAUUACAUGCAGGCUGUAACACGCCGGUGUAAGAAGGAACAUGAGGAUCACCCAUGUGUCGU | 0.068 | 0.137 |  | 
AGUUUCUUGUAAGGAUAUACUAGCGAUAAGCUAGUAGAAGGUACUGUCUAUUGUAUCACUAUUUUACAUGAGGAUCACCCAUGU |  |  | 0.00713 | 0.0062
UAUGUAUUCGUAGGAUAUCCGUCGCCACCGUGUGGAGAAGGACGAACAUGAGGAUCACCCAUGUAUCAUGGUGUAGACAAUUUU | 0.077 | 0.135 |  | 
AGCAUGUGAGGAUAUGCGGACUCCGGUAAAUCUGGAGUCCAGUAGAAGGCACAUGAGGAUCACCCAUGUGAUAA | 0.0983 | 0.0832 |  | 
UUAGCAACAUGAGGAUCACCCAUGUAGGAUAUCGCUAUUGUAAUCAUGAAACAUGAUUACAAUAGCGAGAAGGACAUAUGCUAA | 0.00642 | 0.00948 |  | 
AAUACAUGAGGAUCACCCAUGUAAAGAUCUGUUAAUAGAUGUGAGGAUAUACUAAAUUUUAGGUAGUAGAAGGCACUGGGUACA |  |  | 0.0221 | 0.026
UAAGUUUAGGUAGGAUAUACUUUCAAUUUCUCUUUCCUUACAUGAGGAUCACCCAUGUUUACAUUGUAGAAGGACCACUAUGUU | 0.0318 | 0.0268 |  | 
AUUUAUGGCCAGAAGGACAUGAGGAUCACCCAUGUAGGAUAUGGACGAUUUUACUCGGCGGUUUGUUUAGGAAGCACCGGCGGU |  |  | 0.008 | 0.00632
AAUUUACAGGGAGGAUAUACAUGAGGAUCACCCAUGUAAUCAUAUGAUAUUUUUUUUGUAUGAGUGUAGAAGGCCCAACUACCA | 0.0107 | 0.011 |  | 
UAUAUAAUAAGAGCUGGACUUCAAACAUGAGGAUCACCCAUGUAGGAUAUCAGCACGAUAAGUGCUGAGAAGGACAACCAGCUC | 0.0165 | 0.0168 |  | 
GCGAAUUAGUGAGGAUAUACAUAAUUUAAAACUGUAGAAGGCACAAUCCUCAAGACAUGAGGAUCACCCAUGUGAUAUUAAGCU | 0.046 | 0.158 |  | 
GUGGUCAGACAUGAGGAUCACCCAUGUGGAAUAAAUAACAGACAGGAUAUCUAAUAUAGGAUAUAGGAGAAGGGUCGAUUGGUG |  |  | 0.089 | 0.0853
UUCCUCAAGUAAGGAUAUACCACGGUAUGCUGAGUAGAAGGUACAUGAGGAUCACCCAUGUGCAUCCCACGAUUGCAUUGGUCA | 0.0304 | 0.145 |  | 
CCCAGGUCAUCUCCCGGGAACAACAUGAGGAUCACCCAUGUCUAGGAUAUCCACCAGUCAAUAAAGGAGAAGGAGACGGUGGUU | 0.0293 | 0.0319 |  | 
CUGAUUUGCUAGAAGGGUGACAUGAGGAUCACCCAUGUGCGGGCAGACCUAUCUUCAUGCCCGCCACAGGAUAUAGCAAUUCGC |  |  | 0.0383 | 0.0482

Sequence | apparent Kd [1] [µM] | apparent Kd [2] [µM] | apparent Kd [3] [µM] | apparent Kd [4] [µM]
ACGUCGAGCCAGAAGGCAACAUGAGGAUCACCCAUGUAGUCCGGCUCGUGUUGAGGAUAUGGCACCCGCGCGGAAGGCGCAGGU | 0.00512 | 0.00662 |  | 
AUAUCUCCCGAGAAGGACGUACCACAUGUUGAUCACCGAUAUAAGGAACGUAGGAUAUUGGACAUGAGGAUCACCCAUGUGGAU |  |  | 0.391 | 0.0236
UGGUACAUGAGGAUCACCCAUGUAAGAGCCCUCAUGCGAUGUAGAAGGAUAAUGCGAGUAGUGCUAUAGGAUAUACAUGAGUUU | 0.225 | 0.207 |  | 
CUCAUGUGAGGAUAUGUGAUCUGCUUUCUGUGUAGAUGAUCACAGAAGGCACAUGAGGAUCACCCAUGUAGAUC | 0.0706 | 0.0296 |  | 
GCCUCACAUGAGGAUCACCCAUGUCAGGAUAUCUAACGCGAGGUGCAGGCACUUCGUGAGAGAAGGGACGUCAA | 0.0203 | 0.0344 |  | 
CGAUAGGACAGAGGAUAUACGUGCUAGAGAUACUAGCAAAAUUUCCUCACAUGAGGAUCACCCAUGUAGAAGGCUGUCCUAUCG | 0.0156 | 0.439 |  | 
GUGGUCAGACAUGAGGAUCACCCAUGUGGAAUAAAUAACACACAGGAUAUGUAAUAUAGGAUAUAACAGAAGGGUGGAUUGGUG |  |  | 0.318 | 0.168
CUGACAGCGCAGAAGGGAGAUCCUACAUGAGGAUCACCCAUGUGGGCUCUCAGGAUAUGCACGUGUAUACCGAAAGUGGUAUUG |  |  | 0.0134 | 0.00599
UUCGCUAAGGUGUAGCGAGACAUGCAAGAAGGGUGAAGAACAUGAGGAUCACCCAUGUAAUCCUUACAGGAUAUUGAUUGACGA |  |  | 0.307 | 0.181
GCAUGGUAUGAGAAGGCAUAUUUAAUCUAACAACAUGUUUACAUGAGGAUCACCCAUGUUACCAAUGAGGAUAUCAUACCGUGC | 0.00731 | 0.00728 |  | 
ACAAAAUUGAUCCAAUUUACCAACAUGAGGAUCACCCAUGUGCAGGAUAUGCUAAAGAUGAAUAAGCAGAAGGGCAAAUACAUA | 0.239 | 0.708 |  | 
UCAGGAGUCACAGGAUAUCCGGCGUAGCACACAGGAGAAGGGUGAUCACGAGCACAUGAGGAUCACCCAUGUGACAUUUGUGAG |  |  | 0.0404 | 0.0507
GUUACAUGAGGAUCACCCAUGUAUGUGUGGGAGUAAGUGUCUUAGGAUAUCUAUGAUUUAAUUGAAGAGAAGGAAGAUUGUUGU |  |  | 0.116 | 0.122
GGGUACAUCGGAGGAUAUCAUGUAAAUACAUGAGGAUCACCCAUGUCGAUGGAGACAUCGGAGAUUGAGAAGGCCGACGUACCG |  |  | 0.187 | 0.00915
AACUUACAUGAGGAUCACCCAUGUCAGGAUAUCGAAAUUGGCUCGCAAUUGCGAGCGACGAGAAGGGACGUUUU | 0.0173 | 0.0248 |  | 
CCACGUCUCAUUAACAUGAGGAUCACCCAUGUCAAAAGACAUGAGGAUAUGGAUCCUAAUUGGAUCCAGAAGGCAUGGACGUGG |  |  | 0.516 | 0.0594
GUGCGACAUGAGGAUCACCCAUGUGAGGAUAUCCCGGGCCGGGCUUUUGCCCGGCCCGGGAGAAGGCGCGUCGU | 0.0684 | 0.0707 |  | 
UUGUGGGAGCAGGAUAUCUUAUUUUUUUUUUGUGGAGAAGGGCUGACAUGAGGAUCACCCAUGUGGUCCUAGAU | 0.0282 | 0.0279 |  | 
AUCAUGUCAGGAUAUAUGACAUGGCUCUUCGGAGCAAGCUCAUAGAAGGGACAUGAGGAUCACCCAUGUAGAGC | 0.0227 | 0.0305 |  | 
AUCAUGUAAGGAUAUCUGACAUGUGACUUCGGUCACUGUUCAGAGAAGGUACAUGAGGAUCACCCAUGUAGAAC | 0.0767 | 0.0786 |  | 
GCCUCACAUGAGGAUCACCCAUGUCAGGAUAUACCCAUCCGGCGCAAUUGCAGCCGUAGUAGAAGGGACAUGCA | 0.0212 | 0.0458 |  | 
CGGUCGAUGUAAGGAUAUCGACUGGAAUACAGUCGAGAAGGUACAUGAGGAUCACCCAUGUAAUCCUAAUAAUAAUAACGACCG | 0.0111 | 0.0174 |  | 
UUAGCGUAGGUAAGGAUAUGCUGGUCUAAUGAUCAGCAGAAGGUACAUGAGGAUCACCCAUGUGGAUUCGUUAU | 0.0185 | 0.037 |  | 
AAGUAACAUGAGGAUCACCCAUGUUAGGAUAUCUCGGCCACAGGAUCGCUGUGAAGCCAGAGAAGGAGCGGGUG | 0.175 | 0.186 |  | 
